# Laboratory results from ChEMBL document CHEMBL3286116, “Synthesis, biological evaluation and structure-activity correlation study of a series of imidazol-based compounds as Candida albicans inhibitors” (Eur J Med Chem, 2014).
# Tests used:
# Type in all cases: functional
# Candida albicans [1] = experiment: Antifungal activity against Candida albicans ATCC 90028 after 48 hrs by CLSI broth microdilution method; details: ATCC 90028, 48 h
# How it was run: (§1)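 Yeast CLSI broth microdilution (M27-A3). Compounds dissolved in DMSO at 100× the top test concentration, then diluted as serial two-fold dilutions in RPMI 1640 to final 0.125–64. Inoculum was 1.0–1.5 × 10^3 cells mL−1, incubated at 35 °C and read for growth at 48 h. MIC is the lowest concentration giving ≥50% growth inhibition versus growth control. Reported as the median of five replicates and as the geometric mean.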
# Candida albicans [2] = experiment: Antifungal activity against Candida albicans ATCC 20891 after 48 hrs by CLSI broth microdilution method; details: ATCC 20891, 48 h; how it was run: as §1
# Candida albicans [3] = experiment: Antifungal activity against Candida albicans PMC 1011 after 48 hrs by CLSI broth microdilution method; details: PMC 1011, 48 h; how it was run: as §1
# Pichia kudriavzevii [4] = experiment: Antifungal activity against Candida krusei DSM 6128 after 48 hrs by CLSI broth microdilution method; details: DSM 6128, 48 h; how it was run: as §1
# Pichia kudriavzevii [5] = experiment: Antifungal activity against Candida krusei PMC 0613 after 48 hrs by CLSI broth microdilution method; details: PMC 0613, 48 h; how it was run: as §1
# Candida tropicalis [6] = experiment: Antifungal activity against Candida tropicalis PMC 0910 after 48 hrs by CLSI broth microdilution method; details: PMC 0910, 48 h; how it was run: as §1
# Candida tropicalis [7] = experiment: Antifungal activity against Candida tropicalis DSM 11953 after 48 hrs by CLSI broth microdilution method; details: DSM 11953, 48 h; how it was run: as §1
# Candida parapsilosis [8] = experiment: Antifungal activity against Candida parapsilosis DSM 11224 after 48 hrs by CLSI broth microdilution method; details: Lodderomyces parapsilosis, DSM 11224, 48 h; how it was run: as §1
# Candida parapsilosis [9] = experiment: Antifungal activity against Candida parapsilosis ATCC 22019 after 48 hrs by CLSI broth microdilution method; details: Lodderomyces parapsilosis, ATCC 22019, 48 h; how it was run: as §1
# Nakaseomyces glabratus [10] = experiment: Antifungal activity against Candida glabrata PMC 0805 after 48 hrs by CLSI broth microdilution method; details: PMC 0805, 48 h; how it was run: as §1
# Nakaseomyces glabratus [11] = experiment: Antifungal activity against Candida glabrata PMC 0807 after 48 hrs by CLSI broth microdilution method; details: PMC 0807, 48 h; how it was run: as §1
# Cryptococcus neoformans [12] = experiment: Antifungal activity against Cryptococcus neoformans PMC 2123 after 72 hrs by CLSI broth microdilution method; details: PMC 2123, 72 h
# How it was run: (§2)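 Cryptococcus neoformans tested by CLSI broth microdilution in RPMI 1640, with serial two-fold dilutions from DMSO stocks at 100× the top concentration, final 0.125–64. Inoculum was 1.0–1.5 × 10^3 cells mL−1 at 35 °C, with growth read at 72 h. MIC is the lowest concentration with ≥50% growth inhibition versus control. Median of five replicates, plus geometric mean.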
# Cryptococcus neoformans [13] = experiment: Antifungal activity against Cryptococcus neoformans PMC 2136 after 72 hrs by CLSI broth microdilution method; details: PMC 2136, 72 h; how it was run: as §2
# Cryptococcus neoformans [14] = experiment: Antifungal activity against Cryptococcus neoformans PMC 2115 after 72 hrs by CLSI broth microdilution method; details: PMC 2115, 72 h; how it was run: as §2
# Cryptococcus neoformans [15] = experiment: Antifungal activity against Cryptococcus neoformans PMC 2103 after 72 hrs by CLSI broth microdilution method; details: PMC 2103, 72 h; how it was run: as §2
# Cryptococcus neoformans [16] = experiment: Antifungal activity against Cryptococcus neoformans PMC 2107 after 72 hrs by CLSI broth microdilution method; details: PMC 2107, 72 h; how it was run: as §2
# Cryptococcus neoformans [17] = experiment: Antifungal activity against Cryptococcus neoformans PMC 2102 after 72 hrs by CLSI broth microdilution method; details: PMC 2102, 72 h; how it was run: as §2
# Cryptococcus neoformans [18] = experiment: Antifungal activity against Cryptococcus neoformans DSM 11959 after 72 hrs by CLSI broth microdilution method; details: DSM 11959, 72 h; how it was run: as §2
# Cryptococcus neoformans [19] = experiment: Antifungal activity against Cryptococcus neoformans PMC 2111 after 72 hrs by CLSI broth microdilution method; details: PMC 2111, 72 h; how it was run: as §2
# [20] = system: Trichophyton mentagrophytes; experiment: Antifungal activity against Trichophyton mentagrophytes DSM 4870 after 72 hrs by CLSI broth microdilution method; details: DSM 4870, 72 h
# How it was run: (§3)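 Dermatophytes tested by CLSI broth microdilution for filamentous fungi (M38-A2). Serial two-fold dilutions of DMSO-dissolved compound in RPMI 1640, final 0.125–64. Inoculum was 0.4–5 × 10^4 CFU mL−1, incubated at 35 °C and read at 72 h. MIC80 is the lowest concentration giving ≥80% growth inhibition versus growth control. Median of five replicates, plus geometric mean.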
# [21] = system: Trichophyton mentagrophytes; experiment: Antifungal activity against Trichophyton mentagrophytes PMC 6515 after 72 hrs by CLSI broth microdilution method; details: PMC 6515, 72 h; how it was run: as §3
# [22] = system: Trichophyton mentagrophytes; experiment: Antifungal activity against Trichophyton mentagrophytes PMC 6531 after 72 hrs by CLSI broth microdilution method; details: PMC 6531, 72 h; how it was run: as §3
# [23] = system: Trichophyton mentagrophytes; experiment: Antifungal activity against Trichophyton mentagrophytes PMC 6509 after 72 hrs by CLSI broth microdilution method; details: PMC 6509, 72 h; how it was run: as §3
# [24] = system: Trichophyton mentagrophytes; experiment: Antifungal activity against Trichophyton mentagrophytes PMC 6503 after 72 hrs by CLSI broth microdilution method; details: PMC 6503, 72 h; how it was run: as §3
# [25] = system: Trichophyton mentagrophytes; experiment: Antifungal activity against Trichophyton mentagrophytes PMC 6552 after 72 hrs by CLSI broth microdilution method; details: PMC 6552, 72 h; how it was run: as §3
# Nannizzia gypsea [26] = experiment: Antifungal activity against Microsporum gypseum PMC 7303 after 72 hrs by CLSI broth microdilution method; details: PMC 7303, 72 h; how it was run: as §3
# Nannizzia gypsea [27] = experiment: Antifungal activity against Microsporum gypseum PMC 7331 after 72 hrs by CLSI broth microdilution method; details: PMC 7331, 72 h; how it was run: as §3
# Nannizzia gypsea [28] = experiment: Antifungal activity against Microsporum gypseum DSM 3824 after 72 hrs by CLSI broth microdilution method; details: DSM 3824, 72 h; how it was run: as §3
# Candida albicans [29] = experiment: Antifungal activity against Candida albicans PMC 1040R after 48 hrs by CLSI broth microdilution method; how it was run: as §1
# Candida albicans [30] = experiment: Antifungal activity against Candida albicans PMC 1041R after 48 hrs by CLSI broth microdilution method; how it was run: as §1
# Nakaseomyces glabratus [31] = experiment: Antifungal activity against Candida glabrata PMC 0850R after 48 hrs by CLSI broth microdilution method; how it was run: as §1
# Nakaseomyces glabratus [32] = experiment: Antifungal activity against Candida glabrata PMC 0851R after 48 hrs by CLSI broth microdilution method; how it was run: as §1
# Nakaseomyces glabratus [33] = experiment: Antifungal activity against Candida glabrata PMC 0852R after 48 hrs by CLSI broth microdilution method; how it was run: as §1
# Nakaseomyces glabratus [34] = experiment: Antifungal activity against Candida glabrata PMC 0853R after 48 hrs by CLSI broth microdilution method; how it was run: as §1
# Candida albicans [35] = experiment: Antifungal activity against Candida albicans PMC 1042R after 48 hrs by CLSI broth microdilution method; how it was run: as §1
# Candida albicans [36] = experiment: Ratio of fluconazole MIC to compound MIC for Candida albicans PMC 1040R after 48 hrs by CLSI broth microdilution method
# Candida albicans [37] = experiment: Ratio of fluconazole MIC to compound MIC for Candida albicans PMC 1041R after 48 hrs by CLSI broth microdilution method
# Nakaseomyces glabratus [38] = experiment: Ratio of fluconazole MIC to compound MIC for Candida glabrata PMC 0850R after 48 hrs by CLSI broth microdilution method
# Nakaseomyces glabratus [39] = experiment: Ratio of fluconazole MIC to compound MIC for Candida glabrata PMC 0851R after 48 hrs by CLSI broth microdilution method
# Nakaseomyces glabratus [40] = experiment: Ratio of fluconazole MIC to compound MIC for Candida glabrata PMC 0852R after 48 hrs by CLSI broth microdilution method
# Nakaseomyces glabratus [41] = experiment: Ratio of fluconazole MIC to compound MIC for Candida glabrata PMC 0853R after 48 hrs by CLSI broth microdilution method
# Candida albicans [42] = experiment: Ratio of fluconazole MIC to compound MIC for Candida albicans PMC 1042R after 48 hrs by CLSI broth microdilution method
# Candida albicans [43] = experiment: Antifungal activity against Candida albicans ATCC 24433 after 48 hrs by CLSI broth microdilution method; details: ATCC 24433, 48 h; how it was run: as §1
# Candida albicans [44] = experiment: Antifungal activity against Candida albicans ATCC 3153 after 48 hrs by CLSI broth microdilution method; details: ATCC 3153, 48 h; how it was run: as §1
# Candida albicans [45] = experiment: Antifungal activity against Candida albicans ATCC 10231 after 48 hrs by CLSI broth microdilution method; details: ATCC 10231, 48 h; how it was run: as §1
# Candida albicans [46] = experiment: Antifungal activity against Candida albicans ATCC 76615 after 48 hrs by CLSI broth microdilution method; details: ATCC 76615, 48 h; how it was run: as §1
# Candida albicans [47] = experiment: Antifungal activity against Candida albicans ATCC 10261 after 48 hrs by CLSI broth microdilution method; details: ATCC 10261, 48 h; how it was run: as §1
structure (smiles),measurement,setting,value
O=C(Nc1ccc(N2CCN(c3ccc(Cl)cc3)CC2)cc1)O[C@@H](Cn1ccnc1)c1ccc(F)cc1,MIC50,Candida albicans [1],0.125 µg/mL
same,MIC50,Candida albicans [2],0.0625 µg/mL
same,MIC50,Candida albicans [3],0.0625 µg/mL
same,MIC50,Pichia kudriavzevii [4],0.5 µg/mL
same,MIC50,Pichia kudriavzevii [5],0.0625 µg/mL
same,MIC50,Candida tropicalis [6],2 µg/mL
same,MIC50,Candida tropicalis [7],0.25 µg/mL
same,MIC50,Candida parapsilosis [8],0.0625 µg/mL
same,MIC50,Candida parapsilosis [9],0.125 µg/mL
same,MIC50,Nakaseomyces glabratus [10],0.0625 µg/mL
same,MIC50,Nakaseomyces glabratus [11],0.25 µg/mL
same,MIC50,Cryptococcus neoformans [12],0.25 µg/mL
same,MIC50,Cryptococcus neoformans [13],0.0625 µg/mL
same,MIC50,Cryptococcus neoformans [14],0.25 µg/mL
same,MIC50,Cryptococcus neoformans [15],0.06 µg/mL
same,MIC50,Cryptococcus neoformans [16],0.25 µg/mL
same,MIC50,Cryptococcus neoformans [17],0.25 µg/mL
same,MIC50,Cryptococcus neoformans [18],0.125 µg/mL
same,MIC50,Cryptococcus neoformans [19],0.5 µg/mL
same,MIC80,[20],4 µg/mL
same,MIC80,[21],4 µg/mL
same,MIC80,[22],4 µg/mL
same,MIC80,[23],4 µg/mL
same,MIC80,[24],4 µg/mL
same,MIC80,[25],2 µg/mL
same,MIC80,Nannizzia gypsea [26],2 µg/mL
same,MIC80,Nannizzia gypsea [27],4 µg/mL
same,MIC80,Nannizzia gypsea [28],2 µg/mL
same,MIC50,Candida albicans [29],64 µg/mL
same,MIC50,Candida albicans [30],0.5 µg/mL
same,MIC50,Nakaseomyces glabratus [31],0.25 µg/mL
same,MIC50,Nakaseomyces glabratus [32],64 µg/mL
same,MIC50,Nakaseomyces glabratus [33],2 µg/mL
same,MIC50,Nakaseomyces glabratus [34],2 µg/mL
same,MIC50,Candida albicans [35],1 µg/mL
same,Ratio,Candida albicans [36],15
same,Ratio,Candida albicans [37],15
same,Ratio,Nakaseomyces glabratus [38],15
same,Ratio,Nakaseomyces glabratus [39],15
same,Ratio,Nakaseomyces glabratus [40],15
same,Ratio,Nakaseomyces glabratus [41],15
same,Ratio,Candida albicans [42],15
same,MIC50,Candida albicans [43],0.5 µg/mL
same,MIC50,Candida albicans [44],0.5 µg/mL
same,MIC50,Candida albicans [45],0.25 µg/mL
same,MIC50,Candida albicans [46],0.5 µg/mL
same,MIC50,Candida albicans [47],0.125 µg/mL
